Published values pooled from the literature.
Each line is one published result; the experiments were not run side by side.
EGFR L858R/T790M: Epidermal growth factor receptor (EGFR, Homo sapiens, UniProt P00533, L858R/T790M)
EGFR: Epidermal growth factor receptor (EGFR, Homo sapiens, UniProt P00533)
EGFR G719C: Epidermal growth factor receptor (EGFR, Homo sapiens, UniProt P00533, G719C)
EGFR L858R: Epidermal growth factor receptor (EGFR, Homo sapiens, UniProt P00533, L858R)
EGFR del746-750: Epidermal growth factor receptor (EGFR, Homo sapiens, UniProt P00533, del746-750)
EGFR T790M: Epidermal growth factor receptor (EGFR, Homo sapiens, UniProt P00533, T790M)
EGFR G719S: Epidermal growth factor receptor (EGFR, Homo sapiens, UniProt P00533, G719S)

| Structure (SMILES) | target | observed | method | tested at | remaining binding [%] |
| --- | --- | --- | --- | --- | --- |
| COc1ccnn2ncc(-c3ccnc(N(C)C)n3)c12 | EGFR L858R/T790M | binding |  | 1 µM | 93 |
| c1ccc(N2CCN(Cc3nc4ccccc4[nH]3)CC2)nc1 | Epidermal growth factor receptor (EGFR, Homo sapiens, UniProt P00533, A750P/del747-749) | cell-free assay | competition with immobilised ligand | 1 µM | 100 |
| O=C(c1ccc(Nc2nccc(-c3cc4ccccc4s3)n2)cc1)N1CCC(N2CCCC2)CC1 | Epidermal growth factor receptor (EGFR, Homo sapiens, UniProt P00533, del752-759) | binding | competition with immobilised ligand | 1 µM | 93 |
| Nc1ncc2c(n1)-c1c([nH]c3ccc(C#CC4CC4)cc13)CCCC2 | EGFR | binding | competition with immobilised ligand | 1 µM | 80 |
| O=c1nc(-c2ccccn2)sc2ccccc12 | EGFR G719C | cell-free assay | competition with immobilised ligand | 1 µM | 77 |
| CCN1CCN(Cc2ccc(C(=O)Nc3ccc(C)c(Oc4ccc5c(c4)CC(=O)N5)c3)cc2C(F)(F)F)CC1 | EGFR L858R | binding | competition with immobilised ligand | 1 µM | 100 |
| Nc1cnc(N2CCc3cc(S(=O)(=O)Nc4c(F)cc(Cl)cc4F)cc(N4CCCC4=O)c32)nc1 | EGFR | cell-free assay | competition with immobilised ligand | 1 µM | 82 |
| O=C(NCC1CCOCC1)c1n[nH]cc1NC(=O)c1c(F)cccc1F | EGFR L858R/T790M | binding | competition with immobilised ligand | 1 µM | 97 |
| CC(C)CC(=O)N1CCc2nc(-c3ccc(Br)cc3)nc(N(C)Cc3ccccc3)c2C1 | EGFR del746-750 | cell-free assay | competition with immobilised ligand | 0.1 µM | 100 |
| O=C(NCCCN1CCOCC1)c1ccc(Nc2ncc(Cl)c(-c3ccc(Cl)s3)n2)cc1 | EGFR L858R | binding | competition with immobilised ligand | 1 µM | 82 |
| CC(=O)c1c(NS(C)(=O)=O)c2cc(-c3ccc(Cl)cc3)c(-c3ccc(Cl)cc3Cl)nc2n(C)c1=O | Epidermal growth factor receptor (EGFR, Homo sapiens, UniProt P00533, L861Q) | cell-free assay | competition with immobilised ligand | 1 µM | 100 |
| CN(C)c1nccc(-c2cnc3ncccn23)n1 | EGFR G719C | binding |  | 1 µM | 100 |
| O=C(N[C@H]1CCCCC/C=C\C2C[C@@]2(C(=O)O)NC(=O)[C@@H]2C[C@@H](Oc3ccncc3)CN2C1=O)OC1CCCC1 (some centres unmarked) | EGFR del746-750 | cell-free assay | competition with immobilised ligand | 1 µM | 78 |
| CN(c1nccc(-c2cnn3ncccc23)n1)C1CC1 | EGFR del746-750 | binding |  | 1 µM | 100 |
| COc1cnc(Nc2cccc(S(N)(=O)=O)c2)nc1N1CCN(c2ccccc2)C(=O)C1 | EGFR | binding | competition with immobilised ligand | 1 µM | 100 |
| Cc1cnn2ncc(-c3ccnc(N(C)C)n3)c2c1 | EGFR T790M | binding |  | 1 µM | 100 |
| CNC(=O)[C@@H]1CC[C@@H](n2c(-c3ccc4cnccc4c3)nc3ccc(C(=O)NCc4cccc(C(N)=O)c4)cc32)C1 | EGFR L858R/T790M | binding | competition with immobilised ligand | 1 µM | 92 |
| C[C@H]1CCN(c2nccc(-c3cnn4ncccc34)n2)C1 | EGFR L858R | binding |  | 1 µM | 100 |
| O=C(NCCCN1CCOCC1)c1ccc(Nc2nccc(-c3cc4ccccc4s3)n2)cc1 | EGFR T790M | binding | competition with immobilised ligand | 1 µM | 90 |
| c1cnn2ncc(-c3ccnc(N4CCC45COC5)n3)c2c1 | EGFR G719S | binding |  | 1 µM | 100 |
| CN(C)c1ncnc(-c2ccc3nc(Nc4cc(CN5CCN(C(=O)CC(F)(F)F)CC5)ccn4)[nH]c3c2)c1Cl | Epidermal growth factor receptor (EGFR, Homo sapiens, UniProt P00533, del747-750/T751S) | cell-free assay | competition with immobilised ligand | 1 µM | 88 |
| CC1CCCN1c1nccc(-c2cnn3ncccc23)n1 (centres unmarked) | EGFR G719S | binding |  | 1 µM | 100 |
| O=C(c1ccc(Nc2ncc(Cl)c(-c3ccc(Cl)s3)n2)cc1)N1CCC(N2CCCC2)CC1 | EGFR T790M | binding | competition with immobilised ligand | 1 µM | 63 |
